The values that follow come from ChEMBL document CHEMBL4699639, “Discovery of Novel 2-Aniline-1,4-naphthoquinones as Potential New Drug Treatment for Leber's Hereditary Optic Neuropathy (LHON)” (J Med Chem, 2020).

Calls of active or inactive are those of the source. No cut-off for these calls is given here.

Data set [1] deals with HepG2. Put plainly: Suppression of rotenone-induced ATP depletion in human HepG2 cells assessed as increase in rescue of ATP level at 1 uM incubated for 2 hrs by Celltiter-Glo assay. It counts as functional, cell-based. In a few lines:
(§1)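 HepG2 cells seeded 10×10^3 per well in 1 g/L glucose, 2% FBS medium the day before. Switched to glucose- and FBS-free medium containing 10 µM rotenone, with compound added at the same time, 2 h at 37 °C. ATP read by CellTiter-Glo luminescence, normalized to DMSO cells without rotenone. Mean ± SEM of ≥3 independent runs. Complex III inhibitors, where used, at 50 nM.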
For orientation: Cellular ATP, detected with luciferase, serves as a proxy for viable cell number.

A short description of data set [2]: Suppression of rotenone-induced ATP depletion in human HepG2 cells assessed as rescue of ATP level at 5 uM incubated for 2 hrs by Celltiter-Glo assay relative to control. The format is functional. In a few lines: as §1
Data set [3] has as its system SH-SY5Y. Put plainly: Cytotoxicity against human SH-SY5Y cells assessed as reduction in cell viability at 25 uM incubated for 24 hrs by Celltiter-blue assay. The format is cell-based. A digest of the protocol: (§2)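 HepG2 or SH-SY5Y seeded 10×10^3 per well the day before in 1 g/L glucose medium with 2% FBS. Medium replaced with fresh 2% FBS, 1 g/L glucose medium containing compound (25 µM) for 24 h at 37 °C. CellTiter-Blue added for 4 h, fluorescence read at 560/590 nm. Viability given as % of vehicle/untreated cells. Mean ± SEM of ≥3 independent runs.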

The test system of data set [4] is HepG2. Put plainly: Suppression of rotenone-induced ATP depletion in human HepG2 cells assessed as increase in rescue of ATP level at 0.1 to 1 uM incubated for 2 hrs by Celltiter-Glo assay. The format is functional, cell-based. Particulars: dose microM 0.1-1, time 2.0 hrs. A digest of the protocol: as §1
The test system of data set [5] is HepG2. Put plainly: Cytotoxicity against human HepG2 cells assessed as reduction in cell viability incubated for 24 hrs by Celltiter-blue assay. Particulars: HepG2, 24 h. The format is cell-based. Background: The colour change of resazurin is a common sign of viable cells or microbes.
In data set [6] the target is NAD(P)H dehydrogenase [quinone] 1 (Homo sapiens) (UniProt P15559). Put plainly: Substrate activity at recombinant NQO1 (unknown origin) assessed as reduction in NADH level at 20 uM measured for 6 mins by microplate reader analysis.
Data set [7] is described as follows: Suppression of rotenone-induced ATP depletion in human HepG2 cells incubated for 2 hrs by Celltiter-Glo assay. Particulars: HepG2, 2 h. The format is functional, cell-based. In a few lines:
as §1

Data set [8] has as its system SH-SY5Y. Put plainly: Cytotoxicity against human SH-SY5Y cells assessed as reduction in cell viability incubated for 24 hrs by Celltiter-blue assay. It counts as cell-based.
Data set [9] is described as follows: Cytotoxicity against human HepG2 cells assessed as cell viability at 25 uM incubated for 24 hrs by Celltiter-blue assay relative to control. The format is cell-based. Particulars: read-out: Activity. In a few lines:
as §2

A short description of data set [10]: Suppression of rotenone-induced ATP depletion in human HepG2 cells assessed as rescue of ATP level incubated for 2 hrs by Celltiter-Glo assay relative to control. It counts as functional. Also on record: concentration or dose not given beside the values. In a few lines: as §1
Data set [11] concerns HepG2. Put plainly: Cytotoxicity against human HepG2 cells assessed as cell reduction in cell viability at 25 uM incubated for 24 hrs by Celltiter-blue assay. It counts as cell-based. Particulars: hepg2, 24 h. A digest of the protocol:
as §2

Data set [12] has as its target NAD(P)H dehydrogenase [quinone] 1 (Homo sapiens) (UniProt P15559). Put plainly: Substrate activity at NQO1 in human HepG2 cells assessed as reduction in cell viability by WST-1 assay. The format is cell-based. For orientation: Formazan colour is commonly taken as a measure of viable cells.
Data set [13] has the same target. Put plainly: Substrate activity at NQO1 in human HepG2 cells assessed as reduction in cell viability in presence of NQO1 inhibitor dicoumarol by WST-1 assay. It counts as cell-based.
Data set [14] relates to SH-SY5Y. Put plainly: Cytotoxicity against human SH-SY5Y cells assessed as reduction in cell viability by WST-1 assay. The format is cell-based.
Data set [15] is described as follows: Cytotoxicity against […] assessed as reduction in cell viability by WST-1 assay. The format is cell-based. Particulars: r28.
Data set [16] concerns HepG2. Put plainly: Suppression of rotenone-induced ATP depletion in human HepG2 cells assessed as rescue of ATP level at 5 uM incubated for 2 hrs in presence of complex III inhibitor antimycin by Celltiter-Glo assay. The format is functional, cell-based. In a few lines:
as §1

The subject of data set [17] is HepG2. Put plainly: Suppression of rotenone-induced ATP depletion in human HepG2 cells assessed as rescue of ATP level at 5 uM incubated for 2 hrs in presence of complex III inhibitor myxothiazol by Celltiter-Glo assay. It counts as functional, cell-based. In a few lines:
as §1

For data set [18], the system named is HepG2. Put plainly: Suppression of rotenone-induced ATP depletion in human HepG2 cells assessed as rescue of ATP level at 5 uM incubated for 2 hrs in presence of NQO1 irreversible inhibitor ES936 by Celltiter-Glo assay. The format is functional, cell-based.
Data set [19] deals with HepG2. Put plainly: Suppression of rotenone-induced ATP depletion in human HepG2 cells assessed as rescue of ATP level at 5 uM incubated for 2 hrs in presence of NQO1 inhibitor dicoumarol by Celltiter-Glo assay. The format is functional, cell-based.

NAD(P)H dehydrogenase [quinone] 1 (Homo sapiens), sequence (P15559 whole entry): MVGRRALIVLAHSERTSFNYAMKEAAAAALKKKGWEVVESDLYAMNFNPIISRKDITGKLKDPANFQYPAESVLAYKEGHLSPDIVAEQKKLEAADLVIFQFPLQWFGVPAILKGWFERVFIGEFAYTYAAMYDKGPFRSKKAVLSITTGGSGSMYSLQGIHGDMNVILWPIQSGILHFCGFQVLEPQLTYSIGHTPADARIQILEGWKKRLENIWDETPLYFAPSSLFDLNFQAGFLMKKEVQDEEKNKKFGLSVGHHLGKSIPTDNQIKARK

Turning to `O=C1C(Cl)=C(NCc2ccccc2)C(=O)c2ccccc21`, the outcome in data set [1] was Active. Also, the values for the Activity in data set [2] and in data set [3] were 70% and “Toxic”, respectively.
In the case of `CC1=C(CCCC(=O)NCCc2ccc(O)cc2)C(=O)c2ccccc2C1=O`, in data set [4], the outcome was Active. Further, the figures for the IC50 in [5] and in [8] were greater than 100 µM and 76 µM, respectively. For the same compound, the outcome in data set [6] was inactive. In data set [7], the EC50 amounted to 0.8 µM.
In the case of `COC1=C(Nc2ccccc2)C(=O)c2ccccc2C1=O`, in data set [1], the result was inactive. In addition, the Activity result in [3] was “Non-Toxic”.
For the compound `CC1=C(SC(C)(C)C)C(=O)c2ccccc2C1=O`, the Activity in data set [2] is listed as 70%; in data set [3], “Toxic”.
Turning to `O=C1C(Nc2ccccc2)=C(Oc2ccccc2)C(=O)c2ccccc21`, the outcome in data set [1] was inactive.
For `O=C1C(Cl)=C(Nc2ccc(F)c(C(F)(F)F)c2)C(=O)c2ccccc21`, the viability at 24 h, 25 µM in data set [9] worked out at 65.8%. Moreover, the Activity in data set [10] is 40.3%.
Turning to `O=C1C=C(NCCCCO)C(=O)c2ccccc21`, the Activity entry in data set [3] was “Toxic”.
For `CNC1=C(Nc2ccc(F)c(C(F)(F)F)c2)C(=O)c2ccccc2C1=O`, the viability at 24 h, 25 µM in data set [9] came out at 95.8%. Moreover, the Activity entry in data set [3] was “Non-Toxic”; in data set [10], 14.7%. Besides, the result in data set [6] was inactive.
`O=C1C(Cl)=C(Nc2cccc(C(F)(F)F)c2)C(=O)c2ccccc21`: in data set [1], the outcome was Active. Besides, the Activity entry in [11] and in data set [3] was “Toxic” each time.
On to `CCCCNC1=C(Cl)C(=O)c2ccccc2C1=O`, for which the Activity in data set [2] is 70%; in data set [3], “Toxic”.
For `CSC1=C(Nc2cc(C(F)(F)F)ccc2F)C(=O)c2ccccc2C1=O`, the result in [1] was Active. Besides, the Activity result in data set [3] is given as “Non-Toxic”.
Turning to `CN(C)C1=C(Nc2ccccc2)C(=O)c2ccccc2C1=O`, the result in data set [1] was Active.
Still for that read-out and setting: the entry for `O=C1C(Cl)=C(NCCc2cccc(C(F)(F)F)c2)C(=O)c2ccccc21` is “Active”.
As to `O=C(OC1=C(c2ccccc2)C(=O)c2ccccc2C1=O)c1cccc([N+](=O)[O-])c1`, the Activity result in data set [3] is listed as “Toxic”.
For the compound `O=C1C(Cl)=C(Nc2ccccc2)C(=O)c2ccccc21`, in [1], the outcome was Active.
As to `O=C1C=C(NCCc2ccccc2)C(=O)c2ccccc21`, the Activity result in [3] is “Toxic”.
For the compound `CC(C)OC1=C(Nc2ccccc2)C(=O)c2ccccc2C1=O`, in data set [1], the outcome was inactive.
In the case of `COC1=C(Nc2cccc(C(F)(F)F)c2)C(=O)c2ccccc2C1=O`, the outcome in data set [1] and in data set [12] was Active. Moreover, the Activity in [2] is listed as 70%; in [3], “Non-Toxic”; in data set [14], “Non-Toxic”; in data set [15], “Non-Toxic”. In data set [13], the outcome was inactive.
For the compound `CCOC1=C(Nc2ccccc2)C(=O)c2ccccc2C1=O`, the outcome in data set [1] was inactive. Moreover, the Activity result in data set [3] is “Non-Toxic”.
On to `CNC1=C(Nc2ccccc2)C(=O)c2ccccc2C1=O`, for which the Activity entry in [3] is reported as “Non-Toxic”. The result in data set [6] was inactive.
On to `CCCCC1=C(C)C(=O)c2ccccc2C1=O`, for which the Activity entry in [3] is recorded as “Toxic”.
With `CCNC1=C(Nc2ccccc2)C(=O)c2ccccc2C1=O`, the outcome in data set [1] was Active. For the same compound, in [3], the Activity entry is recorded as “Non-Toxic”.
As for `COC(=O)c1ccc(NC2=C(Cl)C(=O)c3ccccc3C2=O)cc1`, the Activity in data set [2] is given as 70%; in data set [11], “Toxic”; in data set [3] it was “Toxic”.
Consider `CSC1=C(Nc2cccc(C(F)(F)F)c2)C(=O)c2ccccc2C1=O`, for which the Activity entry in data set [3] was “Non-Toxic”.
As for `CC1=C(CCCCCCCCCCO)C(=O)c2ccccc2C1=O`, the result in data set [1] was inactive.
For the compound `COC1=C(Nc2cc(C(F)(F)F)ccc2F)C(=O)c2ccccc2C1=O`, the outcome in data set [1] and in data set [12] was Active. In data set [13], the outcome was inactive. Besides, the Activity entry in data set [3], in data set [14] and in [15] was “Non-Toxic” throughout.
Consider `O=C1C(Cl)=C(NCc2cccc(C(F)(F)F)c2)C(=O)c2ccccc21`, for which the result in data set [1] was Active.
With `O=C1C=C(Nc2ccc(F)c(C(F)(F)F)c2)C(=O)c2ccccc21`, the viability at 24 h, 25 µM in data set [9] stood at 35.6%. The Activity result is reported as “Non-Toxic” in data set [3] and 54.5% in data set [10].
Take `O=C1C(Nc2ccc(F)c(C(F)(F)F)c2)=C(SC(F)(F)F)C(=O)c2ccccc21`: the outcome in data set [1], in data set [12] and in data set [6] was Active. In addition, the viability at 24 h, 25 µM in [9] came out at 65.8%. Moreover, the Activity result in data set [11] is given as “Toxic”; in data set [3], “Toxic”; in [14], “Non-Toxic”; in [10], 58.6%; in [15] it was “Non-Toxic”. Also, in data set [13], the result was inactive.
With `O=C1C(Cl)=C(NCCc2ccccc2)C(=O)c2ccccc21`, in [1], the result was Active.
Turning to `O=C1C(Cl)=C(Nc2cccc(O)c2)C(=O)c2ccccc21`, in data set [12], the result was Active. Moreover, the result in data set [13] was inactive. The Activity result in data set [14] and in data set [15] was “Non-Toxic” each time.
As for `CC1=C(Sc2ccccc2)C(=O)c2ccccc2C1=O`, the Activity is reported as 70% in [2] and “Toxic” in [3].
`O=C1C(Br)=C(NCCc2ccccn2)C(=O)c2ccccc21`: the Activity result in data set [3] is “Toxic”.
As for `O=C1C(Nc2cccc(C(F)(F)F)c2)=C(SC(F)(F)F)C(=O)c2ccccc21`, in [1], the outcome was Active. Besides, the Activity result in data set [11] and in [3] was “Toxic” in each case.
For `O=C1C=C(NCc2ccccc2)C(=O)c2ccccc21`, in [1], the outcome was Active. Also, the Activity result in data set [3] is recorded as “Toxic”.
Consider `CCSC1=C(Nc2cccc(C(F)(F)F)c2)C(=O)c2ccccc2C1=O`, for which the result in data set [1] and in data set [12] was Active. Besides, the Activity result in data set [11] was “Toxic”; in [3] it was “Toxic”; in [14], “Non-Toxic”; in [15], “Non-Toxic”. In addition, the result in data set [13] was inactive.
In the case of `O=C1C(Cl)=C(Nc2ccc(Nc3ccccc3)cc2)C(=O)c2ccccc21`, the Activity entry in [11] and in data set [3] was “Toxic” throughout.
Take `CC(C)SC1=C(Nc2cccc(C(F)(F)F)c2)C(=O)c2ccccc2C1=O`: the outcome in data set [1] was Active. Also, the Activity entry in [11] and in data set [3] was “Toxic” throughout.
On to `CC1=C(Nc2ccc(F)c(C(F)(F)F)c2)C(=O)c2ccccc2C1=O`, for which the result in data set [1], in data set [4] and in [12] was Active. Moreover, the viability at 24 h, 25 µM in [9] amounted to 101%. Further, the result in data set [16], in data set [17], in [13], in [18] and in data set [19] was inactive. Also, the half-maximal inhibitory concentration (IC50) in data set [5] and in data set [8] was greater than 100 µM each time. Moreover, the Activity result is “Non-Toxic” in data set [3], “Non-Toxic” in [14], 52.6% in [10] and “Non-Toxic” in data set [15]. Besides, in data set [7], the EC50 worked out at 0.91 µM.

For orientation: IC50 means the concentration at which inhibition is half-maximal. As a reminder, the EC50 is the concentration at which the effect is half-maximal.
